High-throughput results: PubChem BioAssay, several laboratories
Yeast life ext: yeast lifespan extension; S. cerevisiae growth with nicotinamide, OD615; deaD strain in restrictive glucose medium; inhibition of the nicotinamide effect, % at 10 µM; 130,000 tested, 0.68% active;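 active = inhibition above a set limit, placed 3 SD over the median of all compounds, cut at about 26% in these data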
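Assay system: engineered S. cerevisiae DeaD replicative-lifespan strain, galactose-grown log-phase cells; medium: restrictive CSMM-D dextrose medium; also added: nicotinamide, 1.5 mM, co-present with compound; schedule: 48 h compound exposure at 30 °C, humidified; detection: absorbance at 615 nm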
Yeast growth inh: chemicals that inhibit yeast BB579 growth in restrictive medium (lifespan-shortening candidates) | 140,000 tested, 0.51% active | inhibition, % at 10 µM | AID 804 | S. cerevisiae BB579 growth, OD615, 48 h;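 active = inhibition above a set limit, 3 SD over the mean compound inhibition, cut at about 44% in these data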
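Material: Saccharomyces cerevisiae DeaD strain BB579, replicative lifespan model yeast; buffer or medium: CSMM-D restrictive synthetic medium containing dextrose (glucose); compound: 10 µM single dose, DMSO 0.25%; timing: 48 h compound exposure at 30 °C after 4 h preincubation; signal: turbidity as optical density at 615 nm; benchmarks: positive control amphotericin B 10 µg/mL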
RAM inhibit: inhibitors of the yeast RAM network; 190,000 tested, 1.8% active; inhibition, % at 50 µM; AID 868; S. cerevisiae dse1pr::URA3 reporter, 5-FOA growth OD615, 2 d; analog-sensitive cbk1-as2 kinase mutant strain;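 active = inhibition above a set limit, 3 SD over mean compound inhibition, cut at about 8.4% in these data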;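 also: inhibition rescues growth on 5-FOA so higher OD means more RAM inhibition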
Efa HMGR inh: blocks class II HMG-CoA reductase of Enterococcus faecalis | purified E. faecalis HMGR, NADPH absorbance 340 nm kinetic | inhibition, % at 10 µM | 190,000 tested, 0.41% active | AID 1066;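 active = inhibition above a set limit, the median over all tested compounds plus 3 SD, cut at about 9.5% in these data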;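 also: enzyme runs in reverse so mevalonate oxidation gives rising NADPH absorbance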
bCat nuc transl: beta-catenin nuclear translocation modulation; HeLa beta-catenin nuclear translocation, immunofluorescence imaging; nuclear translocation activity, % at 5 µM; 190,000 tested, 0.3% active; AID 1665;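 active = nuclear translocation activity above 50% at 5 µM, with a well cell count of 50 or more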;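 also: per-cell ratio of nuclear to cytoplasmic median beta-catenin stain intensity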
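Technique: fluorescence imaging of beta-catenin antibody stain plus DAPI / Material: human HeLa cell line / Incubation: compound treatment 24 h, 37°C, 5% CO2 / Read-out basis: % activation of per-cell nuclear versus cytoplasmic median beta-catenin signal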
MT stabilizer: stabilizes microtubules in HeLa cells | AID 2205 | 200,000 tested, 0.83% active | HeLa tubulin immunostaining HCS, 24 h; share of cells brighter than vehicle mean+2SD | % tubulin-high responders, % at 10 µM;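 active = plate Z-score above 3 for both tubulin-high and condensed-nucleus cell shares, with cell loss under 80%, at 10 µM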;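 also: anti alpha tubulin signal scored within the nucleus-defined area of each cell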
Numbers stand for hits; i = inactive; nt = no result given. Hits are enriched below; roughly 3.5% of the tested compounds scored in any of these assays.

SMILES	Yeast life ext	Yeast growth inh	RAM inhibit	Efa HMGR inh	bCat nuc transl	MT stabilizer
Cc1ccc(N(CCC(=O)O)S(=O)(=O)c2ccccc2)cc1	i	i	i	i	i	i
O=C(c1ccc(S(=O)(=O)NCC2CCCO2)cc1)N1CCN(c2cccc(Cl)c2)CC1 (stereo not drawn)	nt	nt	i	i	i	i
CC(C)N(C)CCOC(=O)C1COc2ccccc2O1 (stereo not drawn)	nt	nt	nt	nt	i	nt
NC(CO)(CO)COCc1ccccc1	nt	nt	i	i	i	i
COc1ccccc1Nc1ccc(C(=O)NCc2cccs2)cn1	nt	nt	i	i	i	i
CC(C)c1ccc(C2C3CSCC=C3C(C#N)=C(N)C2(C#N)C#N)cc1 (stereo not drawn)	28.8	i	i	i	i	i
CCOC(=O)N1CCC(=NNC(=O)Cn2ccc(C(F)(F)F)n2)CC1	nt	nt	i	i	i	i
COc1ccc(C2C(C#N)=C(N)OC3=C2C(=O)CC(C)(C)C3)cc1OC (stereo not drawn)	nt	nt	i	i	i	i
CCOc1cc(CNc2ccc3c(c2)OCCO3)cc(Br)c1OC	i	i	i	i	142.7	i
COc1ccc(NC(=O)COC(=O)C23CC4CC(CC(Cl)(C4)C2)C3)c(OC)c1	nt	nt	i	i	i	i
COc1ccc(CN2CCN(C(=O)c3cc(-c4cccnc4)nc4ccc(Cl)cc34)CC2)c(OC)c1OC	nt	nt	i	i	i	i
O=C(N/N=C/c1cccc(Cl)c1)C(c1ccncc1)N1CCOCC1 (stereo not drawn)	nt	nt	nt	nt	i	nt
C=CCN(CC=C)C(=O)c1ccc(OC2CCN(S(=O)(=O)N(C)C)CC2)cc1	nt	nt	i	i	i	i
CCCCC(=O)Nc1ccc(NC(=O)c2ccc([N+](=O)[O-])cc2)cc1OC	i	i	9.1	i	i	i
COc1ccc(/C=N/NC(=O)c2ccc(N)cc2)cc1Cn1cc([N+](=O)[O-])cn1	nt	nt	i	i	i	12
Cc1ccc(C(=O)Nc2ncc(Cc3ccc(SC(F)F)cc3)s2)cc1	i	i	i	i	135.0	i
Cc1c[nH]c(=O)c([N+](=O)[O-])c1	nt	nt	nt	nt	i	nt
CCN(CC)CCNC(=O)C(=O)NCC1OCCN1C(=O)c1ccc2c(c1)OCO2 (stereo not drawn)	i	i	i	19	i	i
CCCn1c(SCC(=O)NCc2ccc(F)cc2)n[nH]c1=O	nt	nt	i	i	i	i
O=c1oc2ccccc2c(Nc2ccc3ccccc3c2)c1[N+](=O)[O-]	i	i	i	i	i	46.0
O=C(NCCN1C(=O)S/C(=C/c2ccccc2)C1=O)C1CCCN1C(=O)c1cccs1 (stereo not drawn)	i	i	9.5	i	i	i
C/C(N)=C(/C#N)C(=O)COC(=O)CNS(=O)(=O)c1c(F)cccc1F	nt	nt	i	i	i	i
O=C(c1ccco1)N(Cc1ccc([N+](=O)[O-])cc1)c1ccc(Br)cc1	i	i	8.4	i	i	i
CC(=O)c1ccc(N=Cc2c(O)n(-c3cc(Cl)ccc3N3CCOCC3)c(=O)c3ccccc23)cc1	i	i	8.6	i	i	i
CCOC(=O)c1nn(-c2ccc(F)cc2)c2nc(-c3ccccc3)c(C#N)c(=O)n12	27.2	i	i	i	i	i
SMILES	Yeast life ext	Yeast growth inh	RAM inhibit	Efa HMGR inh	bCat nuc transl	MT stabilizer
COc1ccc(C(C)=O)cc1CSc1nc2ccccc2c(=O)n1-c1ccccc1	i	i	i	i	i	i
O=[N+]([O-])c1cccc(-c2nc(-c3cccs3)c(-c3cccs3)[nH]2)c1	i	i	i	i	i	i
Cc1nnc(SCc2ccc([N+](=O)[O-])cc2)o1	nt	nt	i	i	i	i
CCn1c(NCc2ccccc2NS(=O)(=O)c2ccc(C)cc2)nc2ccccc21	i	i	i	i	i	i
COc1ccc(OC)c(NC(=O)c2ccc(-c3cccs3)cc2)c1	nt	nt	i	i	i	i
Oc1ccccc1N=Nc1nc(-c2ccccc2)c(-c2ccccc2)[nH]1	i	i	8.6	i	i	i
COc1ccc(CNC(=O)C2CCCN2S(=O)(=O)c2ccc(Cl)cc2)cc1 (stereo not drawn)	nt	i	i	17.9	i	i
COc1ccc(Oc2cccc(Cl)c2CNC(=O)CCCC(=O)O)cc1	nt	nt	nt	nt	i	nt
O=C1OC(/C=C/c2ccc(Cl)cc2Cl)=NC/1=C\c1cccs1	i	i	9.5	i	i	i
COc1ccc(-n2cnc3cc(NCc4ccccn4)ccc32)cc1	i	i	i	i	nt	i
CCc1nnc(NC(=O)CSc2nc(C3CCCCC3)nc3ccccc23)s1	i	i	10	i	nt	i
CCCCC(=O)C1=C(N2CCCC2)CC(C)(C)CC1=O	nt	i	i	11.8	nt	i
O=C(N/N=C\c1cc(Br)cs1)C1COc2ccccc2O1 (stereo not drawn)	i	i	i	i	i	43
COc1ccccc1NC(=O)c1ccc(NC(=O)CSc2nncn2C)cc1	i	i	i	i	i	i
COc1ccc(-n2c(SCC#N)nnc2-c2ccc(NS(=O)(=O)c3ccc(C)cc3)cc2)cc1	i	i	8.5	i	i	i
CCCCCC1CCC(c2ccc(/C(N)=N/O)cc2)CC1 (stereo not drawn)	nt	nt	nt	nt	i	nt
N#Cc1c(N)nc(Sc2ccc(Cl)cc2)c(C#N)c1-c1ccccc1Cl	nt	nt	nt	nt	i	nt
C=CCn1c(C)cc(C(=O)COc2ncnc3sccc23)c1C	44	i	i	i	i	i
Cc1onc(-c2ccccc2Cl)c1C(=O)NC(=S)Nc1ccc(C(C)(C)C)cc1	nt	nt	nt	nt	i	nt
COc1ccc(/C=N/NC(=O)CCSc2nc3ccccc3s2)cc1	i	i	i	i	131	29
COC(=O)c1cccc(NC(=S)Nc2ccccc2Cl)c1	nt	nt	nt	nt	i	nt
CCCCCCCCNC(=S)NCCN1CCCCC1	nt	nt	i	i	i	i
COc1ccc(CN2CCNC(=O)C2CC(=O)NCCC2=CCCCC2)cc1OC (stereo not drawn)	nt	nt	i	i	i	i
CC1CCCC2(C1)NC(=S)N(c1ccccc1)N2 (stereo not drawn)	i	87	i	i	i	i
COc1cc(OC)cc(C(=O)NC(C(=O)O)C23CC4CC(CC(C4)C2)C3)c1 (stereo not drawn)	nt	nt	i	14	i	i
O=C(/C=C/c1c(Cl)cccc1Cl)N1CCN(c2ncccn2)CC1	i	i	i	i	i	i
